In ChEMBL document CHEMBL1629686, “Substrate selectivity and a novel role in inhibitor discrimination by residue 237 in the KPC-2 beta-lactamase” (Antimicrob Agents Chemother, 2010):
≈ marks a conversion by molar mass, not a printed value.

What was measured:
[1] = tested on: Escherichia coli; test: Antimicrobial activity against Escherichia coli DH10B harboring beta-lactamase KPC-2 T237M mutant by agar dilution method; assay type: functional; settings: K-12 DH10B
In short: (§1)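 LB agar dilution MICs followed CLSI criteria, with inocula applied by Steers replicator. […] Piperacillin-tazobactam was tested at an 8:1 ratio. Wild-type and mutant blaKPC-2 were carried on pBC SK(+), or wild type on pBR322-catI, in E. coli DH10B.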

[2] = tested on: Escherichia coli; test: Antimicrobial activity against Escherichia coli DH10B harboring beta-lactamase KPC-2 T237A mutant by agar dilution method; assay type: functional; settings: K-12 DH10B; in short: as §1
[3] = tested on: Escherichia coli; test: Antimicrobial activity against Escherichia coli DH10B harboring beta-lactamase KPC-2 T237V mutant by agar dilution method; assay type: functional; settings: K-12 DH10B; in short: as §1
[4] = tested on: Escherichia coli; test: Antimicrobial activity against Escherichia coli DH10B harboring beta-lactamase KPC-2 T237Q mutant by agar dilution method; assay type: functional; settings: K-12 DH10B; in short: as §1
[5] = tested on: Escherichia coli; test: Antimicrobial activity against Escherichia coli DH10B harboring beta-lactamase KPC-2 T237C mutant by agar dilution method; assay type: functional; settings: K-12 DH10B; in short: as §1
[6] = tested on: Escherichia coli; test: Antimicrobial activity against Escherichia coli DH10B harboring plasmid pBR322-catI carrying beta-lactamase KPC-2 by agar dilution method; assay type: functional; settings: K-12 DH10B; in short: as §1
[7] = tested on: Escherichia coli; test: Antimicrobial activity against Escherichia coli DH10B harboring beta-lactamase KPC-2 T237D mutant by agar dilution method; assay type: functional; settings: K-12 DH10B; in short: as §1
[8] = tested on: Escherichia coli; test: Antimicrobial activity against Escherichia coli DH10B harboring plasmid […] by agar dilution method; assay type: functional; settings: K-12 DH10B; in short: as §1
[9] = tested on: Escherichia coli; test: Antimicrobial activity against Escherichia coli DH10B harboring beta-lactamase KPC-2 T237P mutant by agar dilution method; assay type: functional; settings: K-12 DH10B; in short: as §1
[10] = tested on: Escherichia coli; test: Antimicrobial activity against Escherichia coli DH10B harboring beta-lactamase KPC-2 T237E mutant by agar dilution method; assay type: functional; settings: K-12 DH10B; in short: as §1
[11] = tested on: Escherichia coli; test: Antimicrobial activity against Escherichia coli DH10B harboring beta-lactamase KPC-2 T237H mutant by agar dilution method; assay type: functional; settings: K-12 DH10B; in short: as §1
[12] = tested on: Escherichia coli; test: Antimicrobial activity against Escherichia coli DH10B harboring beta-lactamase KPC-2 T237W mutant by agar dilution method; assay type: functional; settings: K-12 DH10B; in short: as §1
[13] = tested on: Escherichia coli; test: Antimicrobial activity against Escherichia coli DH10B harboring beta-lactamase KPC-2 T237Y mutant by agar dilution method; assay type: functional; settings: K-12 DH10B; in short: as §1
[14] = tested on: Escherichia coli; test: Antimicrobial activity against Escherichia coli DH10B harboring beta-lactamase KPC-2 T237I mutant by agar dilution method; assay type: functional; settings: K-12 DH10B; in short: as §1
[15] = tested on: Escherichia coli; test: Antimicrobial activity against Escherichia coli DH10B harboring beta-lactamase KPC-2 T237N mutant by agar dilution method; assay type: functional; settings: K-12 DH10B; in short: as §1
[16] = tested on: Escherichia coli; test: Antimicrobial activity against Escherichia coli DH10B harboring beta-lactamase KPC-2 T237S mutant by agar dilution method; assay type: functional; settings: K-12 DH10B; in short: as §1
[17] = tested on: Escherichia coli; test: Antimicrobial activity against Escherichia coli DH10B by agar dilution method; assay type: functional; settings: K-12 DH10B; in short: as §1
[18] = tested on: Escherichia coli; test: Antimicrobial activity against Escherichia coli DH10B harboring beta-lactamase KPC-2 T237L mutant by agar dilution method; assay type: functional; settings: K-12 DH10B; in short: as §1
[19] = tested on: Klebsiella pneumoniae; test: Antimicrobial activity against Klebsiella pneumoniae 1534 expressing beta-lactamase KPC-2 by agar dilution method; assay type: functional
In short: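 MICs were determined by LB agar dilution following CLSI criteria, with a Steers replicator. […] Piperacillin-tazobactam was kept at an 8:1 ratio.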

[20] = tested on: Escherichia coli; test: Antimicrobial activity against Escherichia coli DH10B harboring beta-lactamase KPC-2 T237K mutant by agar dilution method; assay type: functional; settings: K-12 DH10B; in short: as §1
[21] = tested on: Escherichia coli; test: Antimicrobial activity against Escherichia coli DH10B harboring beta-lactamase KPC-2 T237G mutant by agar dilution method; assay type: functional; settings: K-12 DH10B; in short: as §1
[22] = tested on: Escherichia coli; test: Antimicrobial activity against Escherichia coli DH10B harboring beta-lactamase KPC-2 T237F mutant by agar dilution method; assay type: functional; settings: K-12 DH10B; in short: as §1
[23] = tested on: Escherichia coli; test: Antimicrobial activity against Escherichia coli DH10B harboring beta-lactamase KPC-2 T237R mutant by agar dilution method; assay type: functional; settings: K-12 DH10B; in short: as §1
[24] = tested on: Escherichia coli; test: Antimicrobial activity against Escherichia coli DH10B harboring plasmid pBC SK(+) carrying wild type beta-lactamase KPC-2 by agar dilution method; assay type: functional; settings: K-12 DH10B; in short: as §1
[25] = tested on: Klebsiella pneumoniae; test: Ratio of Kcat/Km for Klebsiella pneumoniae 1534 beta-lactamase KPC-2 T237S mutant by spectrophotometric analysis
In short: (§2)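 Purified KPC-2 variant enzymes (periplasmic lysate from E. coli, preparative isoelectric focusing). Hydrolysis followed by diode-array spectrophotometry in 10 mM PBS, pH 7.4, room temperature. Enzyme at 10 nM with substrate in molar excess for pseudo-first-order conditions. Vmax and Km came from a nonlinear least-squares Michaelis-Menten fit.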

[26] = tested on: Klebsiella pneumoniae; test: Selectivity index, Ratio of Kcat/Km for Klebsiella pneumoniae 1534 beta-lactamase KPC-2 T237S mutant to ratio of Kcat/Km for Klebsiella pneumoniae 1534 beta-lactamase KPC-2 by spectrophotometric analysis
In short: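 Kinetics used purified enzymes in 10 mM PBS, pH 7.4, room temperature, with 10 nM enzyme and substrate in excess. Km and Vmax came from a Michaelis-Menten fit. kcat/Km of the variant was compared with wild type as ΔΔG = −RT ln of the kcat/Km ratio.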

[27] = tested on: Klebsiella pneumoniae; test: Activity of Klebsiella pneumoniae 1534 beta-lactamase KPC-2 T237S mutant by spectrophotometric analysis; in short: as §2
[28] = tested on: Klebsiella pneumoniae; test: Activity of Klebsiella pneumoniae 1534 beta-lactamase KPC-2 T237A mutant by spectrophotometric analysis; in short: as §2
[29] = Inhibition of Klebsiella pneumoniae 1534 beta-lactamase KPC-2 T237A mutant by competitive assay
In short: (§3)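 Direct competition assay at steady state with purified enzyme at 10 nM. Inhibitor was varied from 5 μM to 5 mM, with nitrocefin 100 μM final as reporter substrate. 1/v0 was plotted against [I], and Ki(observed) was taken as y-intercept divided by slope. This was corrected by 1 + [S]/Km(nitrocefin).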

[30] = tested on: Klebsiella pneumoniae; test: Ratio of Ki for Klebsiella pneumoniae 1534 beta-lactamase KPC-2 T237A mutant to Ki for wild type Klebsiella pneumoniae beta-lactamase KPC-2 by competitive assay
[31] = tested on: Klebsiella pneumoniae; test: Ratio of Ki for Klebsiella pneumoniae 1534 beta-lactamase KPC-2 T237S mutant to Ki for Klebsiella pneumoniae wild type beta-lactamase KPC-2 by competitive assay; in short: as §3
[32] = Inhibition of Klebsiella pneumoniae 1534 beta-lactamase KPC-2 T237S mutant by competitive assay; in short: as §3
[33] = tested on: Klebsiella pneumoniae; test: Ratio of Kcat/Km for Klebsiella pneumoniae 1534 beta-lactamase KPC-2 T237A mutant by spectrophotometric analysis; in short: as §2

| Compound | MIC [1] [µg/mL] | MIC [2] [µg/mL] | MIC [3] [µg/mL] | MIC [4] [µg/mL] | MIC [5] [µg/mL] | MIC [6] [µg/mL] | MIC [7] [µg/mL] | MIC [8] [µg/mL] | MIC [9] [µg/mL] | MIC [10] [µg/mL] | MIC [11] [µg/mL] | MIC [12] [µg/mL] | MIC [13] [µg/mL] | MIC [14] [µg/mL] | MIC [15] [µg/mL] | MIC [16] [µg/mL] | MIC [17] [µg/mL] | MIC [18] [µg/mL] | MIC [19] [µg/mL] | MIC [24] [µg/mL] | also measured |
| --- | --- | --- | --- | --- | --- | --- | --- | --- | --- | --- | --- | --- | --- | --- | --- | --- | --- | --- | --- | --- | --- |
| C[C@@H](O)[C@H]1C(=O)N2C(C(=O)O)=C(S[C@@H]3CN[C@H](CNS(N)(=O)=O)C3)[C@H](C)[C@H]12 [DORIPENEM] | 0.06 (≈ 0.143 µM) | 0.06 (≈ 0.143 µM) | 0.06 (≈ 0.143 µM) | 0.06 (≈ 0.143 µM) | 0.06 (≈ 0.143 µM) | 4 (≈ 9.51 µM) | 0.06 (≈ 0.143 µM) | 0.06 (≈ 0.143 µM) | 0.06 (≈ 0.143 µM) | 0.06 (≈ 0.143 µM) | 0.06 (≈ 0.143 µM) | 0.06 (≈ 0.143 µM) | 0.06 (≈ 0.143 µM) | 0.06 (≈ 0.143 µM) | 0.06 (≈ 0.143 µM) | 0.25 (≈ 0.595 µM) | 0.06 (≈ 0.143 µM) | 0.06 (≈ 0.143 µM) | 4 (≈ 9.51 µM) | 0.25 (≈ 0.595 µM) | MIC [20]: 0.06 µg/mL (≈ 0.143 µM); MIC [21]: 0.06 µg/mL (≈ 0.143 µM); MIC [22]: 0.06 µg/mL (≈ 0.143 µM); MIC [23]: 0.06 µg/mL (≈ 0.143 µM) |
| CO/N=C(\C(=O)N[C@@H]1C(=O)N2C(C(=O)O)=C(COC(C)=O)CS[C@H]12)c1csc(N)n1 [CEFOTAXIME] | 0.06 (≈ 0.132 µM) | 0.06 (≈ 0.132 µM) | 0.06 (≈ 0.132 µM) | 0.06 (≈ 0.132 µM) | 0.06 (≈ 0.132 µM) | 8 (≈ 17.6 µM) | 0.125 (≈ 0.274 µM) | 0.06 (≈ 0.132 µM) | 0.06 (≈ 0.132 µM) | 0.06 (≈ 0.132 µM) | 0.06 (≈ 0.132 µM) | 0.06 (≈ 0.132 µM) | 0.06 (≈ 0.132 µM) | 0.06 (≈ 0.132 µM) | 0.06 (≈ 0.132 µM) | 1 (≈ 2.2 µM) | 0.06 (≈ 0.132 µM) | 0.06 (≈ 0.132 µM) | 16 (≈ 35.1 µM) | 2 (≈ 4.39 µM) | kcat/Km [25]: 260000 M⁻¹ s⁻¹; fold change (FC) [26]: 2.7; MIC [20]: 0.06 µg/mL (≈ 0.132 µM); MIC [21]: 0.06 µg/mL (≈ 0.132 µM); MIC [22]: 0.06 µg/mL (≈ 0.132 µM); MIC [23]: 0.06 µg/mL (≈ 0.132 µM); Km [27]: 168 µM; kcat [27]: 43 s⁻¹; kcat [28]: < 0.1 s⁻¹ |
| C[C@]1(Cn2ccnn2)[C@H](C(=O)O)N2C(=O)C[C@H]2S1(=O)=O [TAZOBACTAM] |  |  |  |  |  |  |  |  |  |  |  |  |  |  |  |  |  |  |  |  | Ki [29]: 174 µM; fold change (FC) [30]: 2.2; fold change (FC) [31]: 1.7; Ki [32]: 53 µM |
| C[C@@H](O)[C@H]1C(=O)N2C(C(=O)O)=C(SCCNC=N)C[C@H]12 [IMIPENEM ANHYDROUS] |  |  |  |  |  | 8 (≈ 26.7 µM) | 0.25 (≈ 0.835 µM) |  |  |  |  | 0.25 (≈ 0.835 µM) |  |  |  | 1 (≈ 3.34 µM) |  |  | 8 (≈ 26.7 µM) | 0.5 (≈ 1.67 µM) | kcat/Km [25]: 1e+06 M⁻¹ s⁻¹; kcat/Km [33]: 220000 M⁻¹ s⁻¹; fold change (FC) [26]: 2.7; Km [27]: 21 µM; kcat [27]: 21 s⁻¹; Km [28]: 31 µM; kcat [28]: 6.8 s⁻¹ |
